# The source made the active and inactive calls. The calls are words filed in the database; no cut-off is given here. Starred links: 1 amine or outer side, 2 acyl side, 3 side chain; linkers in the order of their positions; H or OH if unused. Positions of bridges follow the written chain, without caps; N, C: chain ends. Non-standard residues stand in square brackets, D forms with d. Residues, ends and D or L forms follow the SMILES beside them. Chains are numbered I, II in the order given. Actinocin(1to9) = Cc1c2oc3c(C)ccc(C(=O)[*:2])c3nc-2c(C(=O)[*:1])c(N)c1=O; NMeV = CN[C@H](C(=O)O)C(C)C; Sar = CNCC(=O)O
# Experiments:
# Jurkat [1] = assay: Cytotoxicity against human Jurkat T cells after 48 hrs by MTT assay; format: functional, cell-based
# Procedure, shortened: (§1)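 All four lines kept in RPMI 1640 with 10% FBS, 1% GlutaMAX, penicillin/streptomycin. Cells seeded at (2.5-5.0) × 10^4 per well and held overnight at 37 °C. Compounds added as 2-fold DMSO dilutions, top final concentration 100 µM, 0.5% DMSO final. Triplicates, 48 h, 37 °C, 5% CO2. MTT 1 mg/mL added for 3 h. IC50 is the mean of three replicate experiments.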
# HCT-116 [2] = assay: Cytotoxicity against human HCT116 cells after 48 hrs by MTT assay; format: functional, cell-based; details: HCT-116, 48 h; procedure, shortened: as §1
# MCF7 [3] = assay: Cytotoxicity against human MCF7 cells after 48 hrs by MTT assay; format: functional, cell-based; details: MCF7, 48 h; procedure, shortened: as §1
# CCRF-CEM [4] = assay: Cytotoxicity against human CCRF-CEM cells after 48 hrs by MTT assay; format: functional, cell-based; procedure, shortened: as §1
# HCT-116 [5] = assay: Cytotoxicity against human HCT116 cells at <=100 uM after 48 hrs by MTT assay; format: functional, cell-based; procedure, shortened: as §1
# MCF7 [6] = assay: Cytotoxicity against human MCF7 cells at <=100 uM after 48 hrs by MTT assay; format: functional, cell-based; procedure, shortened: as §1
# Jurkat [7] = assay: Cytotoxicity against human Jurkat T cells at <=100 uM after 48 hrs by MTT assay; format: functional, cell-based; procedure, shortened: as §1
# CCRF-CEM [8] = assay: Cytotoxicity against human CCRF-CEM cells at <=100 uM after 48 hrs by MTT assay; format: functional, cell-based; procedure, shortened: as §1
# Jurkat [9] = assay: Induction of apoptosis in human Jurkat T cells assessed as activation of caspase3 at 10 uM after 6 hrs relative to control; format: functional
# Procedure, shortened: (§2)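 Jurkat T cells at 1 × 10^6 cells/mL treated for 6 h, then centrifuged at 4 °C, washed and homogenized. Caspase-3 activity read with DEVD-AMC substrate at 200 nM. Rate of fluorescence increase normalized to Bradford protein, expressed as fold over untreated cells. Three independent experiments.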
# Jurkat [10] = assay: Induction of apoptosis in human Jurkat T cells assessed as increase in DNA fragmentation at 10 uM after 6 hrs by ELISA relative to control; format: functional
# Procedure, shortened: (§3)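 Jurkat T cells at 1 × 10^6 cells/mL exposed for 6 h. DNA fragmentation measured as histone-DNA complexes by histone ELISA and expressed as fold increase over untreated cells.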
# Jurkat [11] = assay: Induction of apoptosis in human Jurkat T cells assessed as activation of caspase3 at 0.3 uM after 6 hrs relative to control; format: functional; procedure, shortened: as §2
# Jurkat [12] = assay: Induction of apoptosis in human Jurkat T cells assessed as increase in DNA fragmentation at 0.33 uM after 6 hrs by ELISA relative to control; format: functional; procedure, shortened: as §3
SMILES,IC50 (Jurkat [1]) [µM],IC50 (HCT-116 [2]) [µM],IC50 (MCF7 [3]) [µM],IC50 (CCRF-CEM [4]) [µM],Activity (HCT-116 [5]),Activity (MCF7 [6]),Activity (Jurkat [7]),Activity (CCRF-CEM [8]),other results
Cc1cc(O)cc(O)c1C(=O)O[C@@H]1C[C@]2(C)[C@@H]3[C@H](C=C(C=O)[C@]12O)CC(C)(C)[C@@H]3O,86.2,> 100,> 100,63.2,–,–,–,–,–
Cc1cc(O)cc(O)c1C(=O)O[C@@H]1C[C@]2(C)[C@H]3[C@@H](O)C(C)(C)C[C@@]3(O)C=C(CO)[C@]12O,–,–,–,–,inactive,inactive,inactive,inactive,–
Cc1cc(O)cc(O)c1C(=O)O[C@@H]1C[C@]2(C)[C@H]3[C@@H](O)C(C)(C)C[C@@]3(O)C=C(C=O)[C@]12O,–,–,–,–,inactive,inactive,inactive,inactive,–
Cc1cc(O)cc(O)c1C(=O)O,–,–,–,–,inactive,inactive,inactive,inactive,–
COc1cc(O)c(C(=O)O[C@@H]2C[C@@]3(C)C2=C(C=O)[C@@H](O)[C@@H]2CC(C)(C)C[C@@H]23)c(C)c1Cl [ARNAMIAL],3.93,10.7,15.4,8.91,–,–,–,–,fold change (FC) (Jurkat [9]): 18.1; fold change (FC) (Jurkat [10]): 4.5
"Cc1c2oc3c(C)ccc(C(=O)N[C@@H]4C(=O)N[C@H](C(C)C)C(=O)N5CCC[C@H]5C(=O)N(C)CC(=O)N(C)[C@@H](C(C)C)C(=O)O[C@@H]4C)c3nc-2c(C(=O)N[C@@H]2C(=O)N[C@H](C(C)C)C(=O)N3CCC[C@H]3C(=O)N(C)CC(=O)N(C)[C@@H](C(C)C)C(=O)O[C@@H]2C)c(N)c1=O [DACTINOMYCIN] (I: T[dV]P[Sar][NMeV] / II: T[dV]P[Sar][NMeV]; ester I:1-I:C, II:1-II:C; linker I:N-II:N via Actinocin(1to9))",–,–,–,–,–,–,–,–,fold change (FC) (Jurkat [11]): 5.7; fold change (FC) (Jurkat [12]): 4.3
COc1cc(O)c(C(=O)O[C@@H]2C[C@]3(C)[C@H]4[C@@H](O)C(C)(C)C[C@@]4(O)C=C(C=O)[C@]23O)c(C)c1Cl [MELLEDONAL C],58.8,> 100,> 100,14.8,–,–,–,–,–
COc1cc(O)c(C(=O)O[C@@H]2C[C@]3(C)[C@H]4[C@@H](O)C(C)(C)C[C@@]4(O)C=C(CO)[C@]23O)c(C)c1Cl [MELLEOLIDE D],> 100,> 100,> 100,61.7,–,–,–,–,–
COc1cc(C)c(C(=O)O)c(O)c1,–,–,–,–,inactive,inactive,inactive,inactive,–
COc1cc(C)c(C(=O)O[C@@H]2C[C@]3(C)[C@H]4[C@@H](O)C(C)(C)C[C@@]4(O)C=C(CO)[C@]23O)c(O)c1,–,–,–,–,inactive,inactive,inactive,inactive,–

# — ChEMBL document CHEMBL1154329, “Structure and cytotoxicity of arnamial and related fungal sesquiterpene aryl esters” (J Nat Prod, 2009)
